Data on one compound can be found in ChEMBL document CHEMBL4699492, “Discovery of Novel Pyrazolo[3,4-b] Pyridine Derivatives with Dual Activities of Vascular Remodeling Inhibition and Vasodilation for the Treatment of Pulmonary Arterial Hypertension” (J Med Chem, 2020).

The IC50 is the concentration that inhibits the measured activity by half. A word on the Emax: it is the size of the effect at its maximum, as opposed to the concentration needed. By inhibition is commonly meant the share of the control response that was lost under treatment. By solubility is commonly meant the concentration that dissolves in the medium under given conditions. Read a low solubility as a poorly soluble substance. As a reminder, the half-life is the time needed for the level to fall by half in the phase considered.

Data set [1] is described as follows: Antiproliferative activity against HPASMC assessed as reduction in TGFbeta-induced cell proliferation measured after 48 hrs by CCK8 assay. Format: functional, tissue-based. As to conditions: Homo sapiens, Pulmonary Artery Smooth Muscle Cells. Put shortly:
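HPASMCs grown in high-glucose D-MEM with 20% FBS and HLF1 in D-MEM/F-12 (1:1) with 10% FBS. Cells stimulated with TGF-β (10 ng/mL) at 37 °C, 5% CO2, then exposed to a concentration range for 48 h. CCK-8 added for 4 h and absorbance read at 490 nm. IC50 derived from the curves.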

The test system of the next data set is Aorta. The data set can be described thus: Vasodilating activity in Sprague-Dawley rat aortic rings assessed as reduction in phenylephrine-induced contractions at 1 uM relative to control. Format: functional. Put shortly: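 Thoracic aorta from male SD rats (250-280 g) anesthetized with chloral hydrate, cut into 4 mm rings. Rings held in Krebs-Henseleit at 37 °C gassed with 95% O2/5% CO2, under 2 g resting tension, equilibrated 60 min, and precontracted with 10^-7 M phenylephrine. Cumulative concentrations of 3×10^-9 to 10^-6 M (final) applied. Percent relaxation of the initial contraction taken at 1 µM, and EC50 derived.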

Data set [2] has as its target cGMP-specific 3',5'-cyclic phosphodiesterase (Homo sapiens) (UniProt O76074). The data set can be described thus: Inhibition of PDE5A1 catalytic domain (535 to 860 residues) (unknown origin) expressed in Escherichia coli BL21 (DE3) at 100 nM using [3H]cGMP as substrate after 15 mins by liquid scintillation counting method relative to control. Put shortly: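 PDE reaction in 50 mM Tris-HCl pH 8.0 with 4 mM MnCl2 or 10 mM MgCl2 and 1 mM DTT, using 3H-cGMP substrate. Run 15 min at room temperature, stopped with 0.2 M ZnSO4, and product precipitated with 0.2 M Ba(OH)2. Radioactivity of the supernatant counted by liquid scintillation. Inhibition rate calculated, with sildenafil as reference.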

Data set [3] concerns Pulmonary Artery Smooth Muscle Cells. The data set can be described thus: Stimulation of sGC in HPASMC assessed as increase in intracellular cGMP level measured after 1 hr in absence of PDE5 inhibitor IBMX and sGC inhibitor ODQ by cGMP-d2/europium cryptate reagent based HTRF assay. As to conditions: Homo sapiens, filed as activator. Format: tissue-based. Put shortly:
(§1)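 HPASMCs were suspended at 100,000 cells/mL in PBS with 0.2% BSA, with or without 10 µM ODQ. Compounds were added as a 6-point, 10-fold dilution series; the top 2× stock was 200 µM. Incubation was 1 h at room temperature, in triplicate. cGMP-d2 in lysis buffer and europium cryptate were then added for 1 h before HTRF reading. Three independent experiments.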

Data set [4] shares this test system. The data set can be described thus: Stimulation of sGC in HPASMC assessed as increase in intracellular cGMP level measured after 1 hr in presence of […] IBMX by cGMP-d2/europium cryptate reagent based HTRF assay. The note with it: Homo sapiens, filed as activator. Format: tissue-based. The essentials:
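HPASMCs at 100 000 cells/mL in PBS with 1 mM IBMX and 0.2% BSA, with or without 10 µM ODQ. Exposed to a 6-point, 10-fold dilution series (top 200 µM, 2× stock) in triplicate for 1 h at room temperature. cGMP-d2 in lysis buffer and europium cryptate added, then 1 h at room temperature before HTRF reading. Three independent experiments averaged.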
On the technique in general: TR-FRET usually uses a lanthanide donor and a delayed reading to cut background.

Data set [5] has the same test system. The data set can be described thus: Stimulation of sGC in HPASMC assessed as increase in intracellular cGMP level at 100 uM measured after 1 hr in presence of PDE5 inhibitor IBMX by cGMP-d2/europium cryptate reagent based HTRF assay relative to control. Format: tissue-based. The note with it: Homo sapiens, filed as activator. Put shortly: as §1
Data set [6] deals with AMP-activated protein kinase, AMPK (Homo sapiens) (UniProt P54646+O43741+P54619+Q9UGJ0+Q9Y478+Q13131+Q9UGI9). The data set can be described thus: Inhibition of AMPK in TGFbeta-induced HPASMC assessed as reduction in cell migration measured after 24 hrs by wound healing assay. Format: tissue-based. As to conditions: Pulmonary Artery Smooth Muscle Cells, dose microM 5-10, time 24.0 hrs. Put shortly: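 Wound-healing assay. 5 × 10^4 cells were seeded per well and grown 24 h to near confluence. The monolayer was scratched with a pipette tip and washed with PBS. Cells were then kept in 1% FBS medium with TGF-β (10 ng/mL) or under hypoxia (1% O2, 5% CO2, 94% N2), alone or with compound. Migration ran 24 h at 37 °C, imaged at 0 and 24 h. Mean ± SD from three independent experiments.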

The nature of data set [7]: Solubility of compound in water at pH 3.5. As to conditions: buffer. Format: physicochemical.
Data set [8] is described as follows: Half life in Sprague-Dawley rat liver microsomes at 1.5 uM preincubated for 5 mins followed by NADPH addition and measured up to 45 mins by LC-MS/MS analysis. Format: ADME, Microsome. As to conditions: time <=50 min. Put shortly: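 Liver microsomes (0.75 mg/mL), human or SD rat, in 0.1 M potassium phosphate pH 7.4 with 3.0 mM MgCl2 and 1.5 µM compound, run in duplicate. After 5 min preincubation at 37 °C, reaction started with 3 mM NADPH. Quenched at 0, 5, 15, 30 and 45 min with ice-cold acetonitrile containing internal standard. Ketanserin served as positive control and a no-NADPH buffer incubation as negative control. LC-MS/MS read-out.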
(In general: Liver microsomes are a subcellular fraction often used to study metabolism.)

Data set [9] can be described thus: Protein binding in human plasma. Format: ADME, cell-free. The note with it: read-out: PPB (converted).
Data set [10] has as its system Rattus norvegicus. Put plainly: Inhibition of vascular remodeling activity in Sprague-Dawley rat model of hypoxia-induced pulmonary artery hypertension assessed as right ventricular systolic pressure at 10 mg/kg, po administered daily for 2 weeks by catheter method (reference value: 26.2 mmHg). Format: functional.
Data set [11] relates to Rattus norvegicus. Put plainly: Inhibition of vascular remodeling activity in Sprague-Dawley rat model of hypoxia-induced pulmonary artery hypertension assessed as increase in body weight at 10 mg/kg, po administered daily for 2 weeks. Format: functional, organism-based.
Data set [12] deals with Rattus norvegicus. The data set can be described thus: Inhibition of vascular remodeling activity in Sprague-Dawley rat model of hypoxia-induced pulmonary artery hypertension assessed as reduction in pulmonary artery medial thickness at 10 mg/kg, po administered daily for 2 weeks by H and E staining based digital microscopic analysis. Format: functional, organism-based. The essentials:
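Hypoxia model in male SD rats (10% O2, 4 weeks) with oral dosing at 10 mg/kg daily for 14 days in 0.5% CMC-Na. Paraffin-embedded lung tissue was cut into 5 µm sections and stained with H&E. Pulmonary artery medial thickness was quantified, n = 5/group.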

Data set [13] deals with Rattus norvegicus. Put plainly: Inhibition of vascular remodeling activity in Sprague-Dawley rat model of hypoxia-induced pulmonary artery hypertension assessed as reduction in Smad2 phosphorylation in lungs at 10 mg/kg, po administered daily for 2 weeks by Western blot analysis. Format: functional, organism-based. Put shortly: (§2)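 Hypoxic PAH model in male SD rats (160-200 g) kept at 10% O2 for 4 weeks. Oral dosing at 10 mg/kg daily for 14 days, suspended in 0.5% CMC-Na; control and hypoxia groups received vehicle only. Lungs homogenized in RIPA with protease and phosphatase inhibitors. 30 µg protein run on 10% SDS-PAGE, then PVDF blotting, with β-actin as loading reference. Three independent runs.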
On the technique in general: Immunoblotting shows a protein as a band on a membrane.

Data set [14] deals with Rattus norvegicus. The data set can be described thus: In vivo stimulation of sGC in Sprague-Dawley rat model of hypoxia-induced pulmonary artery hypertension assessed as increase in phosphorylation levels of VASP in lungs at 10 mg/kg, po administered daily for 2 weeks by Western blot analysis. Format: functional, organism-based.
Data set [15] concerns Rattus norvegicus. The data set can be described thus: In vivo inhibition of AMPK in Sprague-Dawley rat model of hypoxia-induced pulmonary artery hypertension assessed as reduction in AMPK phosphorylation in lungs at 10 mg/kg, po administered daily for 2 weeks by Western blot analysis. Format: functional, organism-based. Put shortly: as §2

Each structure is given as a SMILES string. Values after ≈ are worked out from the molar mass of the structure shown. Active and inactive are the calls of the source.

On to `Cc1ccccc1COc1nc2c(cc1-c1nc(N)cc(N)n1)c(C)nn2-c1ccccc1`, for which, in data set [1], the 50% inhibitory concentration (IC50) was 17 µM. Besides, the maximal response (Emax) at 1 µM with Aorta came out at 63.2%. In addition, the results for the inhibition in [2] and in data set [6] were 4.3% and “Dose-dependent effect”, respectively. The outcome (in data set [3]; in the data set on Rattus norvegicus [14]) was Active. Also, the Activity entry in [4] is “Dose-dependent effect”; in data set [5], 40%; in the data set on Rattus norvegicus [10], 22 mmHg. Besides, the solubility in data set [7] was determined as 0.028 µg/mL (≈ 0.064 µM). Also, in [8], the half-life at 1.5 µM is 10 min. Moreover, the fraction unbound in data set [9] was 0.002. Further, the inhibition result with Rattus norvegicus [11], in the data set with Rattus norvegicus [12], with Rattus norvegicus [13] and in the data set on Rattus norvegicus [15] was “Active” in each case.
